ChEMBL document CHEMBL1155272, “Nucleoside-5'-monophosphates as prodrugs of adenosine A2A receptor agonists activated by ecto-5'-nucleotidase” (J Med Chem, 2009)

Molecular target: T1, 5'-nucleotidase (Rattus norvegicus) (UniProt P21588)
T1 sequence (whole entry): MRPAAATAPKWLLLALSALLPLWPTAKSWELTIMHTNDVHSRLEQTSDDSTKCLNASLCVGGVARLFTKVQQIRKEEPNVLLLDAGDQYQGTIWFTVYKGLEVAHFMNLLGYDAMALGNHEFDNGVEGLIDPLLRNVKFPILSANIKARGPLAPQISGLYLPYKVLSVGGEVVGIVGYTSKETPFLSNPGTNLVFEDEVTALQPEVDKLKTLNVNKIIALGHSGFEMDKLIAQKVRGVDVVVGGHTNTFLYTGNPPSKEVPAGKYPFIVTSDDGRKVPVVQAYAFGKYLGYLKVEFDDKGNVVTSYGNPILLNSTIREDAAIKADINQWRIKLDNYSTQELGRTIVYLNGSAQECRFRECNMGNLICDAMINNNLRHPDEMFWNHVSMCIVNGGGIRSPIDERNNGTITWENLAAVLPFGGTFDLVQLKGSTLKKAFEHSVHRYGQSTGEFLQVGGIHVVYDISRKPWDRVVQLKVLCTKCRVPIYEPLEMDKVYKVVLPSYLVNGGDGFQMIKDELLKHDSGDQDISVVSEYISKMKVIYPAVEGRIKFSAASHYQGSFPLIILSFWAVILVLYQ
Assay: Activity at rat recombinant ecto-5'-nucleotidase expressed in baculovirus-infected insect Sf9 cells co-transfected with soluble glutathione-S-transferase assessed as compound dephosphorylation by capillary electrophoresis relative to AMP
Set-up: concentration or dose not given beside the values
Procedure, shortened: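 Purified GST-rat ecto-5'-NT fusion protein (baculovirus/insect cells, glutathione-agarose purified). 500 μM nucleoside monophosphate in 10 mM Hepes pH 7.4, 2 mM MgCl2, 1 mM CaCl2; 37 °C, 20 min; stopped at 99 °C for 5 min. Nucleoside product quantified by capillary electrophoresis (borate pH 9.1, UV 232 nm). Dephosphorylation expressed relative to AMP (100%). Two experiments, triplicate injections.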

Which Activity does the source give for Nc1nc(SCc2ccccc2)nc2c1ncn2[C@@H]1O[C@H](COP(=O)(O)O)[C@@H](O)[C@H]1O here?
Its Activity is 0%.

For Nc1nc(SC2CCCC2)nc2c1ncn2[C@@H]1O[C@H](COP(=O)(O)O)[C@@H](O)[C@H]1O, which Activity is on record?
The Activity was 71%.

Nc1nc(SC2CCCCC2)nc2c1ncn2[C@@H]1O[C@H](COP(=O)(O)O)[C@@H](O)[C@H]1O was tested. Which Activity did it give?
Its Activity is 28%.

With C#CCSc1nc(N)c2ncn([C@@H]3O[C@H](COP(=O)(O)O)[C@@H](O)[C@H]3O)c2n1 as the compound, how does the Activity read?
Its Activity is 0%.

With Nc1nc(SCCC2COCCO2)nc2c1ncn2[C@@H]1O[C@H](COP(=O)(O)O)[C@@H](O)[C@H]1O (some centres not stated) as the compound, how does the Activity read?
Its Activity is 67%.

Nc1nc(SCCC2CCCCC2)nc2c1ncn2[C@@H]1O[C@H](COP(=O)(O)O)[C@@H](O)[C@H]1O was tested. Which Activity did it give?
The Activity was 96%.

For Nc1nc(SCC2CCCCC2)nc2c1ncn2[C@@H]1O[C@H](COP(=O)(O)O)[C@@H](O)[C@H]1O, which Activity is on record?
Its Activity is 71%.

With Nc1nc(SCCc2ccccc2)nc2c1ncn2[C@@H]1O[C@H](COP(=O)(O)O)[C@@H](O)[C@H]1O as the compound, how does the Activity read?
Its Activity is 0%.

For CCCCCCSc1nc(N)c2ncn([C@@H]3O[C@H](COP(=O)(O)O)[C@@H](O)[C@H]3O)c2n1, which Activity is on record?
Its Activity is 84%.

Which Activity does the source give for C=CCSc1nc(N)c2ncn([C@@H]3O[C@H](COP(=O)(O)O)[C@@H](O)[C@H]3O)c2n1 here?
Its Activity is 0%.

How did the Activity turn out when Nc1nc(SCCC2OCCO2)nc2c1ncn2[C@@H]1O[C@H](COP(=O)(O)O)[C@@H](O)[C@H]1O was run?
Its Activity is 104%.

With CCCSc1nc(N)c2ncn([C@@H]3O[C@H](COP(=O)(O)O)[C@@H](O)[C@H]3O)c2n1 as the compound, how does the Activity read?
Its Activity is 47%.
